Measured values reported in ChEMBL document CHEMBL5661979, “Pharmacological inhibition of BMK1 suppresses tumor growth through promyelocytic leukemia protein” (Cancer Cell, 2010).

Experiments:
[1] = biological target: 3-phosphoinositide-dependent protein kinase 1 (Homo sapiens, UniProt O15530); assay: Inhibition of PDK1 in human HeLa cells lysate pre incubated for 15 mins followed by ADP acyl phosphate probe addition and measured after 10 mins by LC-MS/MS analysis; assay type: subcellular
[2] = biological target: 5'-AMP-activated protein kinase catalytic subunit alpha-1 (Homo sapiens, UniProt Q13131); assay: Inhibition of AMPKalpha1 in human HeLa cells lysate at 50 uM pre incubated for 15 mins followed by ADP acyl phosphate probe addition and measured after 10 mins by LC-MS/MS analysis relative to control; assay type: subcellular; conditions: time 25.0 min
Summary of the method: (§1)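 HeLa cell lysates (5 mg/mL total protein) were preincubated with inhibitor at 0, 0.8, 2, 10 or 50 μM for 15 min. ATP or ADP acylphosphate probe was then added (5 μM final) for 10 min, and reactions were stopped with urea. Up to four fragment ions per kinase probe-peptide were quantified by targeted MS. % inhibition was taken relative to untreated lysate. Run in duplicate.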

[3] = biological target: Dual specificity mitogen-activated protein kinase kinase 3 (Homo sapiens, UniProt P46734); assay: Inhibition of MAP2K3 in human HeLa cells lysate pre incubated for 15 mins followed by ATP acyl phosphate probe addition and measured after 10 mins by LC-MS/MS analysis; assay type: subcellular
[4] = Inhibition of MSK1/2 in human HeLa cells lysate at 50 uM pre incubated for 15 mins followed by ADP acyl phosphate probe addition and measured after 10 mins by LC-MS/MS analysis relative to control; conditions: 25 min, condition cancer
[5] = Inhibition of PRKX/PRKY in human HeLa cells lysate at 10 uM pre incubated for 15 mins followed by ADP acyl phosphate probe addition and measured after 10 mins by LC-MS/MS analysis relative to control; conditions: 25 min, condition cancer
[6] = biological target: Ribosomal protein S6 kinase beta-1 (Homo sapiens, UniProt P23443); assay: Inhibition of P70S6K in human HeLa cells lysate at 10 uM pre incubated for 15 mins followed by ATP acyl phosphate probe addition and measured after 10 mins by LC-MS/MS analysis relative to control; assay type: subcellular; conditions: time 25.0 min
[7] = biological target: Ribosomal protein S6 kinase alpha-1 (Homo sapiens, UniProt Q15418); assay: Inhibition of RSK1 domain 2 K2 site in human HeLa cells lysate at 10 uM pre incubated for 15 mins followed by ADP acyl phosphate probe addition and measured after 10 mins by LC-MS/MS analysis relative to control; assay type: subcellular; conditions: time 25.0 min
Ephrin type-B receptor 4 = Ephrin type-B receptor 4 (Homo sapiens, UniProt P54760); assay: Inhibition of EphB4 in human HeLa cells lysate pre incubated for 15 mins followed by ADP acyl phosphate probe addition and measured after 10 mins by LC-MS/MS analysis; assay type: subcellular
[8] = biological target: Phosphatidylinositol 4-kinase beta (Homo sapiens, UniProt Q9UBF8); assay: Inhibition of PIK4CB in human HeLa cells lysate pre incubated for 15 mins followed by ADP acyl phosphate probe addition and measured after 10 mins by LC-MS/MS analysis; assay type: subcellular
[9] = biological target: T1, Serine/threonine-protein kinase 3 (Homo sapiens) (UniProt Q13188); assay: Inhibition of MST2 in human HeLa cells lysate at 10 uM pre incubated for 15 mins followed by ADP acyl phosphate probe addition and measured after 10 mins by LC-MS/MS analysis relative to control; assay type: subcellular; conditions: time 25.0 min
T1 sequence (whole entry): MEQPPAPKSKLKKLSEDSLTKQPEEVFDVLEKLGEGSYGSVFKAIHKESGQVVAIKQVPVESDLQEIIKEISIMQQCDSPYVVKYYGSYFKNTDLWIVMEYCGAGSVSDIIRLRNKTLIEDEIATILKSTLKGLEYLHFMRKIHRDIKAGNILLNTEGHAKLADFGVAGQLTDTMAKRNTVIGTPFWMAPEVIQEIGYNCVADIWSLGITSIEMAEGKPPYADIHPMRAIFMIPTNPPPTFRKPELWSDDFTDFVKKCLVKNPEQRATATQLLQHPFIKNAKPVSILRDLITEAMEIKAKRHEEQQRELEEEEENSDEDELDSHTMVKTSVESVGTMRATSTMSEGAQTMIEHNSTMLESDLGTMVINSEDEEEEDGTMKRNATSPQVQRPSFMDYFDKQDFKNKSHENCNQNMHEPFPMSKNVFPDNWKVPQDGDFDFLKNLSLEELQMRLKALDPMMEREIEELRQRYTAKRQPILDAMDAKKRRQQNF

[10] = biological target: Serine/threonine-protein kinase PLK1 (Homo sapiens, UniProt P53350); assay: Inhibition of PLK1 in human HeLa cells lysate at 50 uM pre incubated for 15 mins followed by ATP acyl phosphate probe addition and measured after 10 mins by LC-MS/MS analysis relative to control; assay type: subcellular; conditions: time 25.0 min
[11] = biological target: Mitogen-activated protein kinase 14 (Homo sapiens, UniProt Q16539); assay: Inhibition of P38alpha interaction site in human HeLa cells lysate at 2 uM pre incubated for 15 mins followed by ATP acyl phosphate probe addition and measured after 10 mins by LC-MS/MS analysis relative to control; assay type: subcellular; conditions: time 25.0 min
Wee1-like protein kinase = Wee1-like protein kinase (Homo sapiens, UniProt P30291); assay: Inhibition of Wee1 in human HeLa cells lysate at 50 uM pre incubated for 15 mins followed by ATP acyl phosphate probe addition and measured after 10 mins by LC-MS/MS analysis relative to control; assay type: subcellular; conditions: time 25.0 min
[12] = biological target: RAC-alpha serine/threonine-protein kinase (Homo sapiens, UniProt P31749); assay: Inhibition of AKT1 in human HeLa cells lysate at 2 uM pre incubated for 15 mins followed by ATP acyl phosphate probe addition and measured after 10 mins by LC-MS/MS analysis relative to control; assay type: subcellular; conditions: time 25.0 min; summary of the method: as §1
[13] = biological target: Cyclin-dependent kinase 10 (Homo sapiens, UniProt Q15131); assay: Inhibition of CDK10 in human HeLa cells lysate at 50 uM pre incubated for 15 mins followed by ATP acyl phosphate probe addition and measured after 10 mins by LC-MS/MS analysis relative to control; assay type: subcellular; conditions: time 25.0 min
Summary of the method: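 KiNativ profiling in HeLa lysate (5 mg/mL total protein). Lysate incubated 15 min with inhibitor at 50, 10, 2, 0.8 or 0 μM. ATP or ADP acylphosphate probe then added (5 μM final) and reacted 10 min. Reaction stopped with urea and analysed by targeted MS, using up to four fragment ions per kinase peptide-probe conjugate. % inhibition taken against untreated lysate. Run in duplicate.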

[14] = biological target: Ephrin type-B receptor 4 (Homo sapiens) (UniProt P54760); assay: Inhibition of EphB4 in human HeLa cells lysate at 2 uM pre incubated for 15 mins followed by ATP acyl phosphate probe addition and measured after 10 mins by LC-MS/MS analysis relative to control; assay type: subcellular; conditions: time 25.0 min
[15] = Plasma concentration in C57Bl/6 mouse at 50 mg/kg, ip administered for 8 day and measured 8 hr post last dose by LC-MS/MS analysis; assay type: ADME, organism-based

Chain of Dual specificity mitogen-activated protein kinase kinase 3 (P46734 whole entry): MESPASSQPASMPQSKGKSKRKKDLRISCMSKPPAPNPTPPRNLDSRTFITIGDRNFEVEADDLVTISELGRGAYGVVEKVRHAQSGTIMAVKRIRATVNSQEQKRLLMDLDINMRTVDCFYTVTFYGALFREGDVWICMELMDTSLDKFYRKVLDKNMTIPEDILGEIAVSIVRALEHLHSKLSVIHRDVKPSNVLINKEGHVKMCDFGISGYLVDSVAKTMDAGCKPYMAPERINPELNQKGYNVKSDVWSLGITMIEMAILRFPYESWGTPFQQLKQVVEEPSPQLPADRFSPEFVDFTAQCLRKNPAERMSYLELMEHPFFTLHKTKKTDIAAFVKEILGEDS
Chain of Ribosomal protein S6 kinase beta-1 (P23443 whole entry, looked up, the tested form may be a part): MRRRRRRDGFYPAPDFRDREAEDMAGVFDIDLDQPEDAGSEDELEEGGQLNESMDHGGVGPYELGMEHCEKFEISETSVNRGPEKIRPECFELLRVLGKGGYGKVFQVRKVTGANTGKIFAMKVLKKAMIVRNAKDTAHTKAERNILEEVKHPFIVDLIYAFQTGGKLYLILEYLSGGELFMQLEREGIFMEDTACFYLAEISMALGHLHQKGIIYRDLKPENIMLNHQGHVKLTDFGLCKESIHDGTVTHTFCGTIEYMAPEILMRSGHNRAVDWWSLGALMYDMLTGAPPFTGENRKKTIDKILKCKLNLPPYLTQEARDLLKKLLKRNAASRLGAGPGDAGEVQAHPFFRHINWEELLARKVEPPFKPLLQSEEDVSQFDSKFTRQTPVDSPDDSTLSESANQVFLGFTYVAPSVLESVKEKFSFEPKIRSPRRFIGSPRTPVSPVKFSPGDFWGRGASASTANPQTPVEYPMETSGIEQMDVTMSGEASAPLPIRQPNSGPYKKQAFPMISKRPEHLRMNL
Chain of Wee1-like protein kinase (P30291 whole entry, looked up): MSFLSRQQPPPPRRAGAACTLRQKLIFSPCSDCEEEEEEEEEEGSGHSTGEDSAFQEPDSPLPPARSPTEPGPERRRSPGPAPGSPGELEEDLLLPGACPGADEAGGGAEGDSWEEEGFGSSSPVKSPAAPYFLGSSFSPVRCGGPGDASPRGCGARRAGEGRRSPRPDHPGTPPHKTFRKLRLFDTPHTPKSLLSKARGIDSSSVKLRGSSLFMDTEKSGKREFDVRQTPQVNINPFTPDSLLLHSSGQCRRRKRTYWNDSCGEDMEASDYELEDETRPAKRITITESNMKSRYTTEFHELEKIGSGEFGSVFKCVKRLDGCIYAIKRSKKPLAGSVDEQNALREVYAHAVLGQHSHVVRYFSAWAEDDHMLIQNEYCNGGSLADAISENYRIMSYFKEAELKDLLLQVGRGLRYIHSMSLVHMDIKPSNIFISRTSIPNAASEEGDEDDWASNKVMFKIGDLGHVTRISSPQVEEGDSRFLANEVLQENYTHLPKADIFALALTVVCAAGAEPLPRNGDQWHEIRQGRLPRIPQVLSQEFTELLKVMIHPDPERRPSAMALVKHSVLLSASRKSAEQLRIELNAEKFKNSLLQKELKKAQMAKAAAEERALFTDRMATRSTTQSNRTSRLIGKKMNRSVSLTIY
Chain of Cyclin-dependent kinase 10 (Q15131 whole entry, the tested form may be a part): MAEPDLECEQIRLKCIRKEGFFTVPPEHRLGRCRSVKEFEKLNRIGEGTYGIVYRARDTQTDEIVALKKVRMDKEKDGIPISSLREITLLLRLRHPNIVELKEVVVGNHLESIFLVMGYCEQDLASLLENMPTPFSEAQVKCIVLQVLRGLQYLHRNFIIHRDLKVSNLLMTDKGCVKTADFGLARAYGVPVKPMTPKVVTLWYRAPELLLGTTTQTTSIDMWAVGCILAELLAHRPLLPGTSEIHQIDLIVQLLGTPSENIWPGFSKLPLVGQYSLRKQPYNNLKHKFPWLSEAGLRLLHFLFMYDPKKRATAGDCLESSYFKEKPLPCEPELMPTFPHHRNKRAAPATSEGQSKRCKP
Chain of Phosphatidylinositol 4-kinase beta (Q9UBF8 whole entry): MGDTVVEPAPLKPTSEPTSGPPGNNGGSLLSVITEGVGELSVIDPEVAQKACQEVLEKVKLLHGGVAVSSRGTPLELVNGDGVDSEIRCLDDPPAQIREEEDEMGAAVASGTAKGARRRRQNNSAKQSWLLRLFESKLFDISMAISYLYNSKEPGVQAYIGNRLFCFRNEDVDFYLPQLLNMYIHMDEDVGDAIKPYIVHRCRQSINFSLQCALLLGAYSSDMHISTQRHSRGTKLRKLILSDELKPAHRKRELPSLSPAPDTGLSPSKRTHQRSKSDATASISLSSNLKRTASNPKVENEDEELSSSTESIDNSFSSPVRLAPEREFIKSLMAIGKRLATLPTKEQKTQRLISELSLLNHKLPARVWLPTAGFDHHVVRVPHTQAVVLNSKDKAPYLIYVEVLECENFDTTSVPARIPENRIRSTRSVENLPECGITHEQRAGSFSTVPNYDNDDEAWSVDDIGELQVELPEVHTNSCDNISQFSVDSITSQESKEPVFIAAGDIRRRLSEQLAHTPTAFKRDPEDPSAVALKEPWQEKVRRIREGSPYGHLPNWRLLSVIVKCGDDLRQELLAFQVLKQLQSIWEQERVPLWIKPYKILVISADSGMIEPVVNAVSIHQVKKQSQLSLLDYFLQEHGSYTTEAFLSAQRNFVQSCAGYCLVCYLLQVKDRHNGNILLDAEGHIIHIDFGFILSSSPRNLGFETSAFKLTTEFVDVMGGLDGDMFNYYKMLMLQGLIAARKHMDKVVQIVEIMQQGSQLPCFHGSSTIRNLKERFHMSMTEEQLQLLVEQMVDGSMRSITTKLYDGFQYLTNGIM
Chain of 5'-AMP-activated protein kinase catalytic subunit alpha-1 (Q13131 whole entry, looked up, the tested form may be a part): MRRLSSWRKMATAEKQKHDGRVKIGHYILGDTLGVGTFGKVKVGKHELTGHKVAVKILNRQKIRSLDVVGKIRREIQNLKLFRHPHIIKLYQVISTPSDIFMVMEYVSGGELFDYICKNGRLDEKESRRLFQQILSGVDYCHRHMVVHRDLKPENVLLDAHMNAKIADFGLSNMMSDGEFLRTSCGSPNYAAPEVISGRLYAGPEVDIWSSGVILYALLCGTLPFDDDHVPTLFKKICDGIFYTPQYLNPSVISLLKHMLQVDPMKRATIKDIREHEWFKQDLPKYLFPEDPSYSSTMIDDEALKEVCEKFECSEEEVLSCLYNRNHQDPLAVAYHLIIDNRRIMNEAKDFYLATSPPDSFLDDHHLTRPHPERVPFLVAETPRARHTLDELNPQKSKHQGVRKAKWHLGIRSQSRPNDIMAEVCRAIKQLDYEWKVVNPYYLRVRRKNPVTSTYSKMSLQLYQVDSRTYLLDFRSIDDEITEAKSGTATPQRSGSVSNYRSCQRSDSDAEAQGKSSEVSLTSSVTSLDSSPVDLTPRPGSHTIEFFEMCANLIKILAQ
Chain of Mitogen-activated protein kinase 14 (Q16539 whole entry): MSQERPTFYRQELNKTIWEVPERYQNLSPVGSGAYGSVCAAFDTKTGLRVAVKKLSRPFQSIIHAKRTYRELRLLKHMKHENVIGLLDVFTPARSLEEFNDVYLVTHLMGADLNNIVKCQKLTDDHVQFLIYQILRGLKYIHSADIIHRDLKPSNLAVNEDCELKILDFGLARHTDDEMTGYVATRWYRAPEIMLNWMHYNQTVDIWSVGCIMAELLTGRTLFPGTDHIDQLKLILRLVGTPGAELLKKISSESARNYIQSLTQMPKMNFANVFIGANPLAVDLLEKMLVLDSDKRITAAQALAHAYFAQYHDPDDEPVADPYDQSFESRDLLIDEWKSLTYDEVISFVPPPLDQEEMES
Chain of Ephrin type-B receptor 4 (P54760 whole entry): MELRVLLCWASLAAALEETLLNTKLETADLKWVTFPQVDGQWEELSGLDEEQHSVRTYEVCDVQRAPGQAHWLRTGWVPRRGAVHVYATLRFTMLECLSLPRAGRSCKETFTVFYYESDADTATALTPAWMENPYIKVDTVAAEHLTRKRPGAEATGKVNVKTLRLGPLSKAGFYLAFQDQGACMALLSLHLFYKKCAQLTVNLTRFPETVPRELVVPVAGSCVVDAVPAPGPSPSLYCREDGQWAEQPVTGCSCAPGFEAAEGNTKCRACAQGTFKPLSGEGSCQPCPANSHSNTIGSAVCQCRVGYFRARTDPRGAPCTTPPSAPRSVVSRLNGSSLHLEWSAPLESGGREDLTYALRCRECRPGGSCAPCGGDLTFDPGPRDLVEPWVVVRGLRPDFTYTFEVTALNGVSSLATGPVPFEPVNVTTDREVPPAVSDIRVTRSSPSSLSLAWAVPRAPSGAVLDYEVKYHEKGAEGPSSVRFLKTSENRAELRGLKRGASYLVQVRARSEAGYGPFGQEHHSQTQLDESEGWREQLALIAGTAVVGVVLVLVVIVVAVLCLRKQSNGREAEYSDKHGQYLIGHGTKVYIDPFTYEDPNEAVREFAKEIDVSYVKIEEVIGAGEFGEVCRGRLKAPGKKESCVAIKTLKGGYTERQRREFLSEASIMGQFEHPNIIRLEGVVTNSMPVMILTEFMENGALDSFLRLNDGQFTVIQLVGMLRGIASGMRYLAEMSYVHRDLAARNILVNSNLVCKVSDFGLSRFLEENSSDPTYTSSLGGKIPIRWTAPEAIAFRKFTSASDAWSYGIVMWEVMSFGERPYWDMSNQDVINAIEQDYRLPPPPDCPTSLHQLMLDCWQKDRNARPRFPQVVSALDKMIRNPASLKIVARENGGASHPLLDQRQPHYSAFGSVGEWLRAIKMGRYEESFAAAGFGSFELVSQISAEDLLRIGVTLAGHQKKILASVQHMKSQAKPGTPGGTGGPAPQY
Chain of Ephrin type-B receptor 4 (Homo sapiens) (P54760 whole entry): as above

CCOc1cc(N2CCC(O)CC2)ccc1Nc1ncc2c(n1)N(C)c1ccccc1C(=O)N2C
IC50 [1]: > 50 µM | inhibition [2]: 10.2% | IC50 [3]: > 50 µM | inhibition at 50 µM [4]: 10% | inhibition at 10 µM [5]: -14.3% | inhibition [6]: -9.6% | inhibition [7]: 5.4% | IC50 (Ephrin type-B receptor 4): > 50 µM | IC50 [8]: > 50 µM | inhibition [9]: 23.5% | inhibition [10]: -6.5% | inhibition [11]: -9.5% | inhibition (Wee1-like protein kinase): 4.1% | inhibition [12]: -6.9% | inhibition [13]: -0.4% | inhibition [14]: -5.4% | concentration at 192 h [15]: 12.8 µM
